This is a sample that favours compounds with a hit; in the whole collection about 3.5% have one here.
MrgX1 PAM – allosterically activates human MrgX1 receptor signaling; actives 0.63% (n = 310,000); Q96LB2; B-score at 10 µM; MrgX1-HEK293, Fluo-4 calcium flux, FDSS; active compounds read high; AID 588675;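 active = plate-corrected calcium response at least 3 library SD above typical, normal starting fluorescence, not activating the receptor alone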;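 note: compound read alongside a low EC10 to EC30 dose of BAM8-22 agonist; peak minus trough fluorescence over baseline measured at the second addition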
Target sequence (Q96LB2 whole entry, looked up): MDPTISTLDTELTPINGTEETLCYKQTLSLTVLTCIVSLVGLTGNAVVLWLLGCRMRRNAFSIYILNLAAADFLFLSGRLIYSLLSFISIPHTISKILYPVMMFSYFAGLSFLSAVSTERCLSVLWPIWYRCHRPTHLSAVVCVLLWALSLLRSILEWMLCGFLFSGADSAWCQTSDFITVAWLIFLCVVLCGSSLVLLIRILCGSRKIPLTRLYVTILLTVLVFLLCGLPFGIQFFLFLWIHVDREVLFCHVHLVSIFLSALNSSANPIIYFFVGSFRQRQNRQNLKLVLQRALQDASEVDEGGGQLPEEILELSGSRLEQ
MrgX1 agonist – agonists of human MrgX1 receptor | Q96LB2 | MrgX1-HEK293 cells, Fluo-4 calcium fluorescence, agonist mode; active compounds read high | B-score at 10 µM | actives 0.44% (n = 310,000) | AID 588627;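 active = calcium response B-score plate-corrected fluorescence ratio at least 3 library SD, with starting fluorescence B-score inside 5 SD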
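Material: MrgX1-expressing HEK293 cells; input: 15,000 cells per well; doses: test compound given as first of three sequential additions; schedule: overnight plating before 1 h dye loading; technique: Fluo-4 NW calcium-flux fluorescence, kinetic read; evaluation: baseline-normalised fluorescence change ratio, B-scored; control set: plate-wise positive and negative controls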
RGS4 block – inhibitors of human RGS4; B-score at 10 µM; AID 463165; actives 0.45% (n = 310,000); HEK293 M3R/RGS4 inducible, Fluo-4 calcium flux; active compounds read high; triggered by carbachol at its EC20;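 active = B-score, a plate-corrected calcium signal, over three deviations above library mean, with baseline fluorescence within five deviations of library mean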;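 note: RGS4 expression induced by doxycycline in cells with stable M3 receptor; B-score is computed from the integrated fluorescence ratio over baseline after carbachol; higher B-score means a larger calcium signal and so more RGS4 inhibition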
Target sequence (P49798 whole entry, looked up): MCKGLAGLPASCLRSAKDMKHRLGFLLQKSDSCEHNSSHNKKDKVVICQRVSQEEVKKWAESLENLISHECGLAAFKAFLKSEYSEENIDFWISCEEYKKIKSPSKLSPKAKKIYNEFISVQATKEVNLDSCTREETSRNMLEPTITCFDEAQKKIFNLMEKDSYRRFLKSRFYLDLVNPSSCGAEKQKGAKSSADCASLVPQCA
RGS4 act – potentiators or activators of RGS4. B-score at 10 µM. actives 0.92% (n = 310,000). HEK293 M3R/inducible RGS4, carbachol calcium flux Fluo4; active compounds read low;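 active = B-score of the integrated calcium signal more than 4 SD below the library mean, with starting fluorescence not abnormally high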;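 note: negative B-score means reduced calcium response which marks RGS4 activation or potentiation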
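Also added: carbachol at ECmax as muscarinic agonist stimulus; Assay system: HEK293 cells with stable M3R and inducible RGS4; Timing: overnight RGS4 induction, 30 min dye load 37 °C, 20 min compound RT; Measured by: Fluo4-AM (2 µM) calcium-flux fluorescence, kinetic read.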
MrgX1 antagonist – blocks BAM8-22 activation of human MrgX1 receptor | AID 588676 | Q96LB2 | actives 1.3% (n = 310,000) | B-score at 10 µM | MRGX1-HEK293 calcium flux, Fluo-4, BAM8-22 antagonism; active compounds read low;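 active = calcium-response B-score plate-corrected more than 3 library SD below zero, starting fluorescence within 5 deviations, no agonist response on first addition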;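 note: peak minus trough fluorescence over baseline after final BAM8-22 challenge near maximal dose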
Starred values were filed as active, the others as inactive; i = inactive; . = not tested or not shown.

SMILES	MrgX1 PAM	MrgX1 agonist	RGS4 block	RGS4 act	MrgX1 antagonist
CCOC(=O)C1CCN(CCC(=O)Nc2ccc(C)cc2)CC1	i	i	i	i	i
Cc1ccccc1CN1C(=O)C(C)S/C1=N/N=C/c1ccco1 (stereo not drawn)	13*	i	i	i	i
O=C(Nc1nccs1)c1ccc(COc2c(F)c(F)cc(F)c2F)cc1	i	i	i	i	i
Cc1ccc(/C=C/C(=O)Nc2cccnc2)o1	i	i	i	i	-7.1*
CC(=O)c1ccc(-n2cc(-c3ccc(C(C)(C)C)cc3)[n+]3c2SCCC3)cc1	i	i	i	-9.6*	i
COc1ccc(OCc2n(CC(=O)OC3CC(C)CCC3C(C)C)c3ccccc3[n+]2C)cc1 (stereo not drawn)	i	i	i	i	-14*
CC(=O)N1c2c(cc(Br)cc2S(=O)(=O)N2CCN(c3ccccc3F)CC2)CC1C (stereo not drawn)	i	i	i	i	-7.8*
CCOC(=O)c1c(C)[nH]c(C2=NNC(=Nc3cccc(Cl)c3)SC2)c1C	22*	i	i	i	i
BrC(/C=C\c1ccccc1)=N/Nc1nc(N2CCOCC2)nc(N2CCOCC2)n1	i	i	i	i	-8*
CCOC(=O)C1=C(c2ccccc2)NC(N)=NC1c1ccc(OCc2ccc(C(=O)OC)cc2)cc1 (stereo not drawn)	i	i	i	-7*	i
O=C(NCCN1CCC(Cc2ccccc2)CC1)C1CCN(S(=O)(=O)N2CCC3(CC2)OCCO3)CC1	i	i	i	i	i
C=CCNCc1cc(=O)n2c(-c3ccccc3)csc2n1	i	i	i	-8.8*	i
COc1cc(/C=C2/C(=N)N3OC(C)=CC3=NC2=O)ccc1OCCOc1ccc(C)cc1	i	i	i	i	-4.9*
C[n+]1cccc(C(=O)Nc2ccccc2)c1	i	i	i	i	i
N#CCC(N)=C(C#N)C#N	i	i	i	i	-7.2*
CCCOc1cc(N(CC)CC)ccc1/C=C(/C#N)c1nc2ccc(C)cc2[nH]1	12*	i	i	i	i
CN(C)c1cccc(C(=O)NNC(=O)NC2CCCCC2)c1	i	i	i	i	i
c1ccc(COc2ccc(OCCCCN3CCCCC3)cc2)cc1	i	i	i	-10*	i
O=C(OCCN1C(=O)c2cccc3c(N4CCOCC4)ccc(c23)C1=O)c1ccccc1Cl	i	i	i	-8.2*	i
COc1ccc(/C=C/C(=O)NC(=S)NNC(=O)c2cnccn2)cc1	i	i	i	i	-6.5*
O=C(CN1C(=O)NC2(CCCc3ccccc32)C1=O)NCC(F)(F)F (stereo not drawn)	i	i	i	i	i
CC1(c2ccc(OC(F)F)cc2)NC(=O)N(CC(=O)Nc2ccc(F)cc2)C1=O (stereo not drawn)	i	i	i	i	i
C#CCOCCOCCOCCNc1nc(N2CCN(C(=O)CCCCCCCCCCNC(=O)Cn3cc(CCCCCN)nn3)CC2)nc(N2CCN(C(=O)CCCCCCCCCCNC(=O)[C@H]([C@@H](C)CC)n3cc(CCCCCN)nn3)CC2)n1	i	51*	.	.	i
Cc1[nH]n(-c2ccccc2)c(=O)c1C(c1ccc(O)c([N+](=O)[O-])c1)c1c(C)[nH]n(-c2ccccc2)c1=O	i	i	5.1*	i	i
COc1ccc(CC(=O)NC(C)c2nnc(SCC(=O)c3ccc(Br)cc3)n2C)cc1 (stereo not drawn)	i	i	i	i	-7.4*
SMILES	MrgX1 PAM	MrgX1 agonist	RGS4 block	RGS4 act	MrgX1 antagonist
CCN(C(=O)COC(=O)Cc1c[nH]c2ccccc12)c1c(N)n(Cc2ccccc2)c(=O)[nH]c1=O	i	i	i	i	i
CCCCCN1CC(=O)N2[C@@H](Cc3c([nH]c4ccccc34)C2(C)C)C1=O	i	i	i	i	i
Cc1ccsc1/C=c1\sc2ncnn2c1=O	6.6*	i	i	i	i
COC(=O)c1ccc(/C(O)=C(\C#N)c2nc3ccccc3s2)cc1	i	28*	i	i	i
O=C(CSc1n[nH]c(=O)n1Cc1ccco1)Nc1ccccc1Cl	i	i	i	i	i
Cc1ccc(-c2cn(-c3ccccc3)c3[n+]2CCCS3)cc1	i	i	i	i	i
Cc1ccc(C(c2c(C)n(C)n(-c3ccccc3)c2=O)c2c(C)n(C)n(-c3ccccc3)c2=O)s1	i	i	i	i	i
OCCC1CN(CC2CCCCC2)CCN1CC1CCCCC1 (stereo not drawn)	i	i	i	i	i
CCOc1ccc(NC2=C(OC)C(=O)c3ccccc3C2=O)cc1	7.3*	i	i	i	i
O=C(Cn1nc(CNc2ccc(Cl)cc2)[n+]2c1CCCCC2)c1ccccc1	i	i	i	i	i
S=c1[nH]nc(-c2cccc(Cl)c2)n1Cc1ccccc1	i	i	i	i	i
COc1ccc(CCNC(=O)CCn2c(=O)c3cccn3c3ccc(F)cc32)c(OC)c1OC	i	i	i	i	i
C=CCn1c(C)cc(C(=O)Cn2ncc(Cl)c(Cl)c2=O)c1C	i	i	i	i	i
COc1ccc(OC)c(/C=C2\Oc3cc(OCC(=O)N4CCC(C(=O)O)CC4)ccc3C2=O)c1	i	55*	i	i	i
O=[N+]([O-])c1ccccc1S(=O)(=O)N1CCN(C2CCCC2)CC1	i	i	i	i	i
Cc1c(NS(=O)(=O)c2cccc(C(=O)NCc3ccc(Cl)cc3)c2)c(=O)n(-c2ccccc2)n1C	i	i	i	i	-6*
Cc1ccc(C(=O)c2cc([N+](=O)[O-])ccc2N2CCCCC2)cc1C	i	i	i	-7.6*	i
CCc1sc(N(C(=O)Cc2ccccc2)c2ccccc2)nc1-c1ccccc1	i	i	i	i	i
COCCN=c1scc(-c2cccs2)n1/N=C/c1ccc(O)c(O)c1O	16*	i	i	i	i
CC[n+]1ccccc1/C=C1\Sc2ccc(C)cc2N1C	i	i	i	i	-8.4*
COCCNc1nnc(SCC(=O)NNC(=O)c2ccc([N+](=O)[O-])cc2)s1	i	i	i	i	i
CCn1c(COc2ccc(C(C)C)cc2)nnc1SCC(=O)Nc1nccs1	i	i	i	i	-7.6*
COc1ccc(S(=O)(=O)N(C)CC(=O)NCCC2=CCCCC2)cc1OC	i	i	i	i	-5.9*

Source: PubChem BioAssay (Johns Hopkins Ion Channel Center)
